Measurements reported in ChEMBL document CHEMBL3232994, “Searching for new derivatives of neocryptolepine: synthesis, antiproliferative, antimicrobial and antifungal activities” (Eur J Med Chem, 2014).
Values after ≈ are worked out from the molar mass of the structure shown. Active and inactive are the calls of the source. The calls are words filed in the database; no cut-off is given here.

Columns and labels:
Candida albicans [1] = assay: Antifungal activity against Candida albicans ATCC 10231 assessed as growth inhibition after 18 hrs by two-fold serial dilution method; format: functional; details: ATCC 10231, 18 h
Summary of the method: (§1)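 MIC by twofold serial dilution on RPMI agar per CLSI. Final inoculum 10⁴ CFU/mL. Plates read after 18 h at 35 °C.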

Micrococcus luteus [2] = assay: Antibacterial activity against Micrococcus luteus ATCC 9341 assessed as growth inhibition after 18 hrs by two-fold serial dilution method; details: ATCC 9341, 18 h
Candida albicans [3] = assay: Antifungal activity against Candida albicans SN250 assessed as growth inhibition after 18 hrs by two-fold serial dilution method; format: functional; details: SN250, 18 h
Staphylococcus aureus [4] = assay: Antibacterial activity against Staphylococcus aureus ATCC 25923 assessed as growth inhibition after 18 hrs by two-fold serial dilution method; format: functional; details: ATCC 25923, 18 h
Summary of the method: (§2)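 Twofold serial agar dilution on Mueller–Hinton II agar per CLSI. Final inoculum 10⁴ CFU/mL, except Enterococcus hirae ATCC 10541 at 10⁵ CFU/mL. MIC read after 18 h at 35 °C.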

Enterococcus hirae = assay: Antibacterial activity against Enterococcus hirae ATCC 10541 assessed as growth inhibition after 18 hrs by two-fold serial dilution method; format: functional; details: ATCC 10541, 18 h; summary of the method: as §2
Staphylococcus aureus [5] = assay: Antibacterial activity against Staphylococcus aureus ATCC 6538 assessed as growth inhibition after 18 hrs by two-fold serial dilution method; format: functional; details: ATCC 6538, 18 h; summary of the method: as §2
Candida albicans [6] = assay: Antifungal activity against Candida albicans ATCC 90028 assessed as growth inhibition after 18 hrs by two-fold serial dilution method; format: functional; details: ATCC 90028, 18 h; summary of the method: as §1
Bacillus spizizenii = assay: Antibacterial activity against Bacillus subtilis ATCC 6633 assessed as growth inhibition after 18 hrs by two-fold serial dilution method; format: functional; details: ATCC 6633, 18 h; summary of the method: as §2
Staphylococcus aureus [7] = assay: Antibacterial activity against Staphylococcus aureus ATCC 29213 assessed as growth inhibition after 18 hrs by two-fold serial dilution method; format: functional; details: ATCC 29213, 18 h; summary of the method: as §2
Candida parapsilosis = assay: Antifungal activity against Candida parapsilosis ATCC 22019 assessed as growth inhibition after 18 hrs by two-fold serial dilution method; format: functional; details: Lodderomyces parapsilosis, ATCC 22019, 18 h
[8] = tested on: Staphylococcus epidermidis; assay: Antibacterial activity against Staphylococcus epidermidis ATCC 12228 assessed as growth inhibition after 18 hrs by two-fold serial dilution method; format: functional; details: ATCC 12228, 18 h; summary of the method: as §2
Staphylococcus aureus [9] = assay: Antibacterial activity against Staphylococcus aureus NCTC 4163 assessed as growth inhibition after 18 hrs by two-fold serial dilution method; format: functional; details: NCTC 4163, 18 h; summary of the method: as §2
Candida albicans [10] = assay: Antifungal activity against Candida albicans SN250 assessed as inhibition of biofilm formation < MIC after 24 hrs by XTT reduction assay; format: functional, organism-based
Bacillus cereus = assay: Antibacterial activity against Bacillus cereus ATCC 11778 assessed as growth inhibition after 18 hrs by two-fold serial dilution method; format: functional; details: ATCC 11778, 18 h; summary of the method: as §2
Micrococcus luteus [11] = assay: Antibacterial activity against Micrococcus luteus ATCC 10240 assessed as growth inhibition after 18 hrs by two-fold serial dilution method; format: functional; details: ATCC 10240, 18 h; summary of the method: as §2
KB = assay: Cytotoxicity against human KB cells assessed as growth inhibition after 72 hrs by SRB assay; format: functional, cell-based
Summary of the method: (§3)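 Cells were seeded at 10⁴/well in RPMI 1640/Opti-MEM (1:1) with 5% FBS, plus 0.01 mg/mL insulin for MCF-7, 24 h before dosing. Agents in water/medium were given at four tenfold final levels for 72 h. Cells were fixed with cold 50% TCA (1 h, 4 °C), stained with 0.4% SRB, cell-free blank. Triplicate wells, 3–5 repeats. IC50 relative to untreated control.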

LoVo = assay: Cytotoxicity against human LoVo cells assessed as growth inhibition after 72 hrs by SRB assay; format: functional, cell-based; summary of the method: as §3
BALB/3T3 = assay: Cytotoxicity against mouse BALB/3T3 cells assessed as growth inhibition after 72 hrs by SRB assay; format: cell-based; details: BALB/3T3, 72 h
Summary of the method: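 Mouse fibroblasts were kept in Dulbecco medium with 10% FBS, L-glutamine and pyruvate, and seeded at 10⁴/well 24 h before dosing. Agents were given at four tenfold final levels for 72 h. Cells were TCA-fixed (50%, 4 °C, 1 h) and stained with 0.4% SRB in 1% acetic acid. Triplicate wells, 3–5 repeats. IC50 versus untreated cells.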

MCF7 = assay: Cytotoxicity against human MCF7 cells assessed as growth inhibition after 72 hrs by SRB assay; format: functional, cell-based; details: MCF7, 72 h; summary of the method: as §3
A549 = assay: Cytotoxicity against human A549 cells assessed as growth inhibition after 72 hrs by SRB assay; format: functional, cell-based; details: A549, 72 h; summary of the method: as §3
Candida albicans [12] = assay: Antifungal activity against Candida albicans SN250 assessed as […] at 2.4 to 625 ug/mL after 24 hrs by XTT reduction assay; format: functional, organism-based

Row | Structure (SMILES) | MIC (Candida albicans [1]) [µg/mL] | MIC (Micrococcus luteus [2]) [µg/mL] | MIC (Candida albicans [3]) [µg/mL] | MIC (Staphylococcus aureus [4]) [µg/mL] | MIC (Enterococcus hirae) [µg/mL] | MIC (Staphylococcus aureus [5]) [µg/mL] | MIC (Candida albicans [6]) [µg/mL] | MIC (Bacillus spizizenii) [µg/mL] | MIC (Staphylococcus aureus [7]) [µg/mL] | MIC (Candida parapsilosis) [µg/mL] | MIC [8] [µg/mL] | MIC (Staphylococcus aureus [9]) [µg/mL] | MIC (Bacillus cereus) [µg/mL] | MIC (Micrococcus luteus [11]) [µg/mL] | inhibition (Candida albicans [12]) | other results
1 | Cc1c2c3cc(NC(=O)[C@@H]4CCCN4)ccc3nc-2n(C)c2ccccc12.Cl.Cl | 200 | 6.25 | 200 | 50 | 100 | 12.5 | 200 | 12.5 | 50 | 200 | 12.5 | 12.5 | 50 | 6.25 | – | inhibition (Candida albicans [10]): Active
2 | Cc1c2c3ccccc3nc-2n(C)c2ccc(NC(=O)[C@@H]3CCCN3)cc12.Cl | 100 | 6.25 | 31.2 | 50 | 100 | 12.5 | 50 | 6.25 | 50 | 50 | 12.5 | 12.5 | 25 | 6.25 | – | IC50 (KB): 470 nM; IC50 (LoVo): 70 nM; IC50 (BALB/3T3): 540 nM; IC50 (MCF7): 620 nM; IC50 (A549): 120 nM
3 | Cc1c2c3ccccc3nc-2n(C)c2ccccc12 | 12.5 (≈ 50.7 µM) | 50 (≈ 203 µM) | 12.5 (≈ 50.7 µM) | 200 (≈ 812 µM) | 200 (≈ 812 µM) | 100 (≈ 406 µM) | 12.5 (≈ 50.7 µM) | 50 (≈ 203 µM) | 100 (≈ 406 µM) | 12.5 (≈ 50.7 µM) | 100 (≈ 406 µM) | 100 (≈ 406 µM) | 100 (≈ 406 µM) | 50 (≈ 203 µM) | – | IC50 (BALB/3T3): 5770 nM; inhibition (Candida albicans [10]): Active
4 | Cc1c2c3ccccc3nc-2n(C)c2ccc(NC(=O)CNC(=O)CN)cc12.Cl | > 200 | > 200 | > 500 | > 200 | > 200 | > 200 | > 200 | > 200 | > 200 | > 200 | > 200 | > 200 | > 200 | > 200 | inactive | IC50 (KB): 1540 nM; IC50 (LoVo): 1170 nM; IC50 (BALB/3T3): 2110 nM; IC50 (MCF7): 4110 nM; IC50 (A549): 1440 nM
5 | OC(Cn1cncn1)(Cn1cncn1)c1ccc(F)cc1F [FLUCONAZOLE] | 1 (≈ 3.27 µM) | – | – | – | – | – | 1 (≈ 3.27 µM) | – | – | 2 (≈ 6.53 µM) | – | – | – | – | – | –
6 | Cc1c2c3cc(NC(=O)[C@@H](N)Cc4cnc[nH]4)ccc3nc-2n(C)c2ccccc12.Cl | > 200 | > 200 | 125 | > 200 | > 200 | > 200 | > 200 | > 200 | > 200 | > 200 | > 200 | > 200 | > 200 | > 200 | – | –
7 | Cc1c2c3cc(NC(=O)CNC(=O)[C@@H]4CCCN4)ccc3nc-2n(C)c2ccccc12.Cl.Cl | 200 | 50 | 200 | > 200 | > 200 | > 200 | 200 | 100 | 100 | 200 | 100 | > 200 | > 200 | 50 | inactive | –
8 | Cc1c2c3cc(NC(=O)CN)ccc3nc-2n(C)c2ccccc12.Cl.Cl | 25 | 6.25 | 15.6 | 50 | 100 | 50 | 50 | 12.5 | 100 | 25 | 25 | 50 | 50 | 6.25 | – | inhibition (Candida albicans [10]): Active
9 | Cc1c2c3ccccc3nc-2n(C)c2ccc(NC(=O)[C@@H](N)Cc3cnc[nH]3)cc12.Cl | > 200 | > 200 | 250 | > 200 | > 200 | > 200 | > 200 | > 200 | > 200 | > 200 | > 200 | > 200 | > 200 | > 200 | inactive | IC50 (KB): 3880 nM
10 | O=C(O)c1cn(C2CC2)c2cc(N3CCNCC3)c(F)cc2c1=O [CIPROFLOXACIN] | – | 2 (≈ 6.04 µM) | – | 0.5 (≈ 1.51 µM) | 4 (≈ 12.1 µM) | 0.25 (≈ 0.754 µM) | – | < 0.125 | 0.5 (≈ 1.51 µM) | – | 0.25 (≈ 0.754 µM) | 0.25 (≈ 0.754 µM) | 1 (≈ 3.02 µM) | 1 (≈ 3.02 µM) | – | –
11 | Cc1c2c3cc(NC(=O)CNC(=O)CN)ccc3nc-2n(C)c2ccccc12.Cl.Cl | 200 | 200 | 200 | > 200 | > 200 | > 200 | 200 | 100 | > 200 | 200 | > 200 | > 200 | > 200 | 200 | inactive | –
